Data set [1] in a line: Antiproliferative activity against mouse BA/F3 cells harboring JAK2 V617F mutation assessed as cell viability after 48 hrs by Cell titer Glo assay. The following applies: BaF3, 48 h. The format is functional. For orientation: Cellular ATP, detected with luciferase, serves as a proxy for viable cell number.
Data set [2] has as its target Non-receptor tyrosine-protein kinase TYK2 (Homo sapiens, UniProt P29597). In words: Inhibition of recombinant TYK2.
For data set [3], the target named is T1, Tyrosine-protein kinase JAK3 (Homo sapiens, UniProt P52333).
T1 sequence (P52333 whole entry): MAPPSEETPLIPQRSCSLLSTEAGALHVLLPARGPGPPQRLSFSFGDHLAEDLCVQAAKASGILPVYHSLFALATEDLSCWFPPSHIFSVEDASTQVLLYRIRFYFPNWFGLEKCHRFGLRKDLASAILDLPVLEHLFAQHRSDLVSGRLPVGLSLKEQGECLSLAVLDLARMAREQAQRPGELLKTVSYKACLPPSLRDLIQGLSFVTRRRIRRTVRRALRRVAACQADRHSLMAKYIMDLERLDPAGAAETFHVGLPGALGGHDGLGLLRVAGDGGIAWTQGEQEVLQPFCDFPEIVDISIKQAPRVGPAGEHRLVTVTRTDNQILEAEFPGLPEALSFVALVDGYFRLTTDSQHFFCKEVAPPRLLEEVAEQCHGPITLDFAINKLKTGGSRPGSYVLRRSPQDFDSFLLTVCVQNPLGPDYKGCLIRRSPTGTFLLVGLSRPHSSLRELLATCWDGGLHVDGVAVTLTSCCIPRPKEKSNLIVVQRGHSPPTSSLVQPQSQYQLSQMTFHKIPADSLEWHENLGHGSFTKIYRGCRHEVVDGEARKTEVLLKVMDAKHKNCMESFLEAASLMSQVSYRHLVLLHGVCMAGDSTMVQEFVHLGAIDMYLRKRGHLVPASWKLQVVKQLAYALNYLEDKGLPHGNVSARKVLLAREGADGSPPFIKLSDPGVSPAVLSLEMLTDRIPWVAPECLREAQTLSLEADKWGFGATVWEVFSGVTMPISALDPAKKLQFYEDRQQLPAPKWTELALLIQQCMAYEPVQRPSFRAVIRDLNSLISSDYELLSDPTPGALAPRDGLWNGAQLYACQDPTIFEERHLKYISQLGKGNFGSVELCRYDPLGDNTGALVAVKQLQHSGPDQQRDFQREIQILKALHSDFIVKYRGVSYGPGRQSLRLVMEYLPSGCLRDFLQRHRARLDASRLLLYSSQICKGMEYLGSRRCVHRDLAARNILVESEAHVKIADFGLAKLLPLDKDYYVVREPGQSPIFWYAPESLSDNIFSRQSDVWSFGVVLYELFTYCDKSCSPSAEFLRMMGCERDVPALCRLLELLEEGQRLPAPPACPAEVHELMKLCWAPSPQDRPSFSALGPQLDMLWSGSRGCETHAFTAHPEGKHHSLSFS
Description: Inhibition of recombinant JAK3 using Poly (Glu,Ala,Tyr) as substrate after 2 hrs by luminescence assay.

Data set [4] concerns the target Tyrosine-protein kinase JAK1 (Homo sapiens, UniProt P23458). Description: Inhibition of recombinant JAK1 using Poly (Glu,Ala,Tyr) as substrate after 2 hrs by luminescence assay. In short, it runs like this:
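Luciferase-coupled ATP-depletion luminescence assay in 50 mM Hepes pH 7.5 with MgCl₂, MnCl₂, BGP, DTT and orthovanadate, 2 h at room temperature. Conditions per target: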

The target of data set [5] is Tyrosine-protein kinase JAK2 (Homo sapiens, UniProt O60674). In words: Inhibition of recombinant JAK2 using Poly (Glu,Ala,Tyr) as substrate after 2 hrs by luminescence assay.
Tyrosine-protein kinase JAK2, sequence (O60674 whole entry): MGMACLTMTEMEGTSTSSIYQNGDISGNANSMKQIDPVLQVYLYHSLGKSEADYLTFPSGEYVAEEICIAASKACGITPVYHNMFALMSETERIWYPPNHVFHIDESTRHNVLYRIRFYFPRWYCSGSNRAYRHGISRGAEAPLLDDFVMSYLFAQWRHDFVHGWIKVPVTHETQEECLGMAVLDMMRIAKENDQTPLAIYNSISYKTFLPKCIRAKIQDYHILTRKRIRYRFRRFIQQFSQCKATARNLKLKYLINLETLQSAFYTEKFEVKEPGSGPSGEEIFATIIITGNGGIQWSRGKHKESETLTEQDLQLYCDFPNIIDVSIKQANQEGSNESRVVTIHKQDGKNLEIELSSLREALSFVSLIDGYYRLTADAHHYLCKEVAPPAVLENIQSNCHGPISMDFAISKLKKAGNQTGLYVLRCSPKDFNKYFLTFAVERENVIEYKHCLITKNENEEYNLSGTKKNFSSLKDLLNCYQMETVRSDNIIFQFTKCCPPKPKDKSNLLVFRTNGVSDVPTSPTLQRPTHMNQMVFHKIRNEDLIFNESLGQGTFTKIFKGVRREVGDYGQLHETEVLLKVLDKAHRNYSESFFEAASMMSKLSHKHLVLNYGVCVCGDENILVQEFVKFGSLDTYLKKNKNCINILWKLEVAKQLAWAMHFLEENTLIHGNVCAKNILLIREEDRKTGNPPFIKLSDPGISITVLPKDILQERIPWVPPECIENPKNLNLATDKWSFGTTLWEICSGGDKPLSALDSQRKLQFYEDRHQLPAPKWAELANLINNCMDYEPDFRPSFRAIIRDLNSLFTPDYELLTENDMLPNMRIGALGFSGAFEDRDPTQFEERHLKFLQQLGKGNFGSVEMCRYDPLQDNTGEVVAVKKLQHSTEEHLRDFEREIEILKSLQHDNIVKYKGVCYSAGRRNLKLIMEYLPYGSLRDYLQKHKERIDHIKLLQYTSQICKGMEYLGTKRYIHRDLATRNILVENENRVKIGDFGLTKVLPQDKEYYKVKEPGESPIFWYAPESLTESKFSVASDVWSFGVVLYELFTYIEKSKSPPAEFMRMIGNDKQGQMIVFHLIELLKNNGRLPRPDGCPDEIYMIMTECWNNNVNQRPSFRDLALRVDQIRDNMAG
Data set [6] has as its target Cyclin-dependent kinase 2/cyclin A (Homo sapiens, UniProt P24941). In words: Inhibition of recombinant CDK2/Cyclin A using RbinG as substrate after 2 hrs by luminescence assay. The format is protein-complex assay.
A further data set deals with Cytochrome P450 2D6 (Homo sapiens, UniProt P10635).
Cytochrome P450 2D6, sequence (P10635 whole entry): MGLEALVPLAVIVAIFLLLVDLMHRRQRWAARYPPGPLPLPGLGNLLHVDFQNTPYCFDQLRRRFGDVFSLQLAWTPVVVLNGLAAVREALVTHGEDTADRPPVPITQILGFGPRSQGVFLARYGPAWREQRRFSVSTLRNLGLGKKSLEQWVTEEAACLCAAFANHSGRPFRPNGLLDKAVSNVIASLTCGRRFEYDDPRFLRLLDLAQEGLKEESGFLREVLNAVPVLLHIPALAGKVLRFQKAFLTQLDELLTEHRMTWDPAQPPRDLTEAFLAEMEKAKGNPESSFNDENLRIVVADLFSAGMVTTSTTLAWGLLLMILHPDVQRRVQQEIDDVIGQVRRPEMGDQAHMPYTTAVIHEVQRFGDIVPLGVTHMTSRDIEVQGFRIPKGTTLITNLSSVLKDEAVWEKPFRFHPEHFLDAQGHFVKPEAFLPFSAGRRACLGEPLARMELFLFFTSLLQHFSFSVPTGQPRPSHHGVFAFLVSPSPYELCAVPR
Another data set concerns the target Cytochrome P450 3A4 (Homo sapiens, UniProt P08684).
Data set [7] is described as follows: in vitro. The settings on record: mouse, liver microsomes. (In general: Microsomes from liver hold many membrane-bound enzymes, among them those of drug oxidation.)
Data set [8] in a line: in vitro. The settings on record: human, liver microsomes.
Data set [9] can be described thus: in vitro. The following applies: PAMPA. Background: PAMPA measures passive passage across an artificial lipid membrane.
In data set [10] the target is T2, Receptor-type tyrosine-protein kinase FLT3 (Homo sapiens, UniProt P36888).
T2 sequence (P36888 whole entry): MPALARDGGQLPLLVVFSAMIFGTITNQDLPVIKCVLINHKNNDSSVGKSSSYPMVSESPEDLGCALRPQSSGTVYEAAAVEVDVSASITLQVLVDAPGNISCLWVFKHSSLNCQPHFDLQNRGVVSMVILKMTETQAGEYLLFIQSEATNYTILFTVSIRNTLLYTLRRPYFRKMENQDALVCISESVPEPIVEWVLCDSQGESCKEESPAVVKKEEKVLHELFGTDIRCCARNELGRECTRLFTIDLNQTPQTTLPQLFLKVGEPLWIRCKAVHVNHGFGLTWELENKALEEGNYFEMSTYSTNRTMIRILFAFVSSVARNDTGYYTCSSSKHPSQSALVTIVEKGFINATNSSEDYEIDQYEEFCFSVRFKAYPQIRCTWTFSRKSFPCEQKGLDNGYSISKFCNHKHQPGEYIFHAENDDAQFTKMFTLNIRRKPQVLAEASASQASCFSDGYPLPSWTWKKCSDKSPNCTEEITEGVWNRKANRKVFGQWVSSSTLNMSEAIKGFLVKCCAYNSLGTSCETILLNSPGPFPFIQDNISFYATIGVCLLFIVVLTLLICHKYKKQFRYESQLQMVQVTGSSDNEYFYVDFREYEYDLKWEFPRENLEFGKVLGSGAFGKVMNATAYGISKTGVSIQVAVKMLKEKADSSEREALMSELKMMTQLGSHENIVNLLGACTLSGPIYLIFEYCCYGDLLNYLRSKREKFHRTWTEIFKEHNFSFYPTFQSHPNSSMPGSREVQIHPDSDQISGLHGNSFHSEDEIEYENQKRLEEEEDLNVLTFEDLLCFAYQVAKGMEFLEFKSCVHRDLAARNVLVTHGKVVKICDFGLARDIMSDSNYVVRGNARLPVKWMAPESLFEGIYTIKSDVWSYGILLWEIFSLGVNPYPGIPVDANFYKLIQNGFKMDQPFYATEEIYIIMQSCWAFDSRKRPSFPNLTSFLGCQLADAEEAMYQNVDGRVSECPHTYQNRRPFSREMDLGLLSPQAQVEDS
In words: Inhibition of recombinant FLT3 using Poly (Glu,Tyr) as substrate after 2 hrs by luminescence assay.

The next data set can be described thus: physchem. The settings on record: phosphate buffer saline, pH 7.
The subject of a further data set is MV4-11. Description: Antiproliferative activity against human MV4-11 cells harboring FLT3 […] mutant assessed as cell viability after 48 hrs by Cell titer Glo assay. The format is functional. The settings on record: MV4-11, 48 h.

Molecules are shown by their SMILES. Values after ≈ are worked out from the molar mass of the structure shown.

Usually GI50 stands for the concentration giving 50% growth inhibition. The IC50 is the concentration that gives 50% inhibition. The term half-life denotes the time in which the quantity being followed falls by half. Higher therefore signals slow loss. By Papp is commonly meant a coefficient for how fast a substance crosses the barrier. The low end stands for poor permeation, the high end for ready permeation. In general, solubility refers to the dissolved amount per volume that the medium holds.

Tyrosine-protein kinase JAK1, sequence (P23458 whole entry): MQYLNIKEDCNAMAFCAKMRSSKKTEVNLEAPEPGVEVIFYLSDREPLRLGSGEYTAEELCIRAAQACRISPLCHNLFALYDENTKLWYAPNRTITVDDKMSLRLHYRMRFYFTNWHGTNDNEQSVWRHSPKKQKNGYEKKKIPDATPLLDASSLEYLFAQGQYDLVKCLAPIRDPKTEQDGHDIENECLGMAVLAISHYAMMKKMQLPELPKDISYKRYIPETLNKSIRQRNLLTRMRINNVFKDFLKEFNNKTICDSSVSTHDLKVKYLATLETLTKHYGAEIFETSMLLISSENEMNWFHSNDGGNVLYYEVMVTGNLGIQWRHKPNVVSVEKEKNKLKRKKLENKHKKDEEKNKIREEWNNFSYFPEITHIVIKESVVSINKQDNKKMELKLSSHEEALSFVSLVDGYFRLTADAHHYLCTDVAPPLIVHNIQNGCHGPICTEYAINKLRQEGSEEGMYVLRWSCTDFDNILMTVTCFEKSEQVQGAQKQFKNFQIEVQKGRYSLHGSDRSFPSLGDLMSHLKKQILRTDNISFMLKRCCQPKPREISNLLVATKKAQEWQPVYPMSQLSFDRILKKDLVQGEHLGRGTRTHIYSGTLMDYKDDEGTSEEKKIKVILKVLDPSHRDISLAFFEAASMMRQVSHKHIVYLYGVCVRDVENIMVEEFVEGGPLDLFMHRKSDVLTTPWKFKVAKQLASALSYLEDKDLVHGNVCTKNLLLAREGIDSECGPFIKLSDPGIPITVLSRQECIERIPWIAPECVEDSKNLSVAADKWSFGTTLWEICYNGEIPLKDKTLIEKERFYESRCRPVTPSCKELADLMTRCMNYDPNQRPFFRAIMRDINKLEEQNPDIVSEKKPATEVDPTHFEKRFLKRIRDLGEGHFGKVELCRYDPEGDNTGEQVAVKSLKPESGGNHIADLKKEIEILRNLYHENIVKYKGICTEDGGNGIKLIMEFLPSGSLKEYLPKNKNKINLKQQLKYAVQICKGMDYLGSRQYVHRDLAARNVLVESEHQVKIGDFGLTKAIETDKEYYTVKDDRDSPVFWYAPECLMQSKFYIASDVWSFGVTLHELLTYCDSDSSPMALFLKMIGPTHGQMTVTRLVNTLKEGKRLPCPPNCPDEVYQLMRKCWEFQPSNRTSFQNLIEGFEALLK
Cytochrome P450 3A4, sequence (P08684 whole entry): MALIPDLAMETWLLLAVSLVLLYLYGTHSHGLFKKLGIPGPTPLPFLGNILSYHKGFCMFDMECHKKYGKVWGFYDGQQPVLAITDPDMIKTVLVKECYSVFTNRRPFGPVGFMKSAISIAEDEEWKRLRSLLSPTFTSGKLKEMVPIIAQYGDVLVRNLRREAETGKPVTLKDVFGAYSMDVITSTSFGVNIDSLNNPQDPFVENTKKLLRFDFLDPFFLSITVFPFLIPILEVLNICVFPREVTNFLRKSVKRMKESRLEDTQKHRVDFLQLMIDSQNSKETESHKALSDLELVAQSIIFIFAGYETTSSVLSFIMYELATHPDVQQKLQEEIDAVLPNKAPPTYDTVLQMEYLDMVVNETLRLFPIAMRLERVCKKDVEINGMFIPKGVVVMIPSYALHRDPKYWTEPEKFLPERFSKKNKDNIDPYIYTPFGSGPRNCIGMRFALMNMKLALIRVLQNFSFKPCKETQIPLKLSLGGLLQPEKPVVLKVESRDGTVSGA
Non-receptor tyrosine-protein kinase TYK2, sequence (P29597 whole entry): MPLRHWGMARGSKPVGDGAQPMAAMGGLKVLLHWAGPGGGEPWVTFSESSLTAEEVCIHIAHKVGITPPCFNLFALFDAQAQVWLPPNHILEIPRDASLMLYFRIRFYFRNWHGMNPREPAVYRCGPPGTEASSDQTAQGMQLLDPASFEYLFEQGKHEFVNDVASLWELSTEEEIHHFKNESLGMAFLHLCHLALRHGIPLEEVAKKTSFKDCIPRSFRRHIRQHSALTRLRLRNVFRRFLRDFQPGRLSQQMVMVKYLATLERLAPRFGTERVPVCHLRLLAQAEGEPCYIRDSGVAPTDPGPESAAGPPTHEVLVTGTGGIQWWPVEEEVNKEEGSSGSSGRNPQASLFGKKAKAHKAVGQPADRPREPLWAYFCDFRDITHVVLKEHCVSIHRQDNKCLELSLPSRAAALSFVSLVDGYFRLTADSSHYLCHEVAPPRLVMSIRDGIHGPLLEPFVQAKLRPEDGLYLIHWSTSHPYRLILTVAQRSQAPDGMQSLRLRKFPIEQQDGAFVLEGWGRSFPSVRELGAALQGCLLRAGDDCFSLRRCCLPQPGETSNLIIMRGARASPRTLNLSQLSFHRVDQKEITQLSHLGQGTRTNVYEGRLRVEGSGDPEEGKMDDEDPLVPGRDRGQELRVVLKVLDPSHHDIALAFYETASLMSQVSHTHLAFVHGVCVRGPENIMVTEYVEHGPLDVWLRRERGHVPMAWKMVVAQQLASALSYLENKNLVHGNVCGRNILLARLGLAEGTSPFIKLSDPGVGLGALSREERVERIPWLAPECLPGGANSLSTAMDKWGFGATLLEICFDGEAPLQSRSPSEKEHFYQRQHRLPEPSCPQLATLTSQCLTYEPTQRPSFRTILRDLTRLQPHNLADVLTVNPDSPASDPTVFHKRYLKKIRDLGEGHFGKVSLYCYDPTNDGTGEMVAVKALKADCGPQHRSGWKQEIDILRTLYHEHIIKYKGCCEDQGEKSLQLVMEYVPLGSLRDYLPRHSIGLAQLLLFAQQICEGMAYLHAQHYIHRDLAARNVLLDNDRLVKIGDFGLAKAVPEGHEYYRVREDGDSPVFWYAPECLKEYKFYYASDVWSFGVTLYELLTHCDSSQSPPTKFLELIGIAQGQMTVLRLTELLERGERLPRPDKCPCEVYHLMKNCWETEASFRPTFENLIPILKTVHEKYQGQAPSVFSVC

For the compound `C1=CCOCc2cc(ccc2OCCN2CCCCC2)Nc2nccc(n2)-c2cccc(c2)COC1` (mixture of isomers), in [1], the GI50 is 160 nM. Moreover, the IC50 is 84 nM in data set [2]; 750 nM in data set [3]; 950 nM in [4]; 15 nM in [5]; 2700 nM in data set [6]; over 10000 nM against Cytochrome P450 2D6. For the same compound, the IC50 was 370 nM against Cytochrome P450 3A4 and 26 nM in data set [10]. Besides, the results for the half-life at 5 µM in the data set “in vitro [7]” and in the data set “in vitro [8]” were 11 min and over 60 min, respectively. Moreover, in “in vitro [9]”, the apparent permeability coefficient (Papp) at 5 h, 1 µM turned out to be 3.93 ×10⁻⁶ cm/s.

`C1=CCOCc2cccc(c2)-c2ccnc(n2)Nc2cc(cc(OCCN3CCCC3)c2)COC1` (mixture of isomers): the half-inhibitory concentration (IC50) in data set [2] amounted to 80 nM; in [3], 830 nM; in data set [4], 2100 nM; in [5] it was 48 nM; in data set [6], 570 nM; in [10] it was 22 nM. Further, the solubility in “physchem” was determined as 145 µg/mL.

Consider `COc1ccc2cc1COCC=CCOCc1cc(ccc1OCCN1CCCC1)Nc1nccc-2n1` (mixture of isomers), for which the GI50 came out at 85 nM in the data set on MV4-11 and 100 nM in data set [1]. Further, the IC50 in [2] is 180 nM; in [3], 890 nM; in data set [4] it was over 10000 nM; in data set [5] it was 19 nM; in data set [6], over 10000 nM; at Cytochrome P450 2D6, over 10000 nM. The results for the IC50 (on Cytochrome P450 3A4; in [10]) were over 10000 nM and 92 nM, respectively. Also, the half-life at 5 µM in the data set “in vitro [7]” was 29 min; in the data set “in vitro [8]” it was over 60 min. In addition, in the data set “in vitro [9]”, the Papp at 5 h, 1 µM is 10.1 ×10⁻⁶ cm/s. This compound registered a solubility in “physchem” of 60.8 µg/mL.

In the case of `OCCN1CCN(c2ccc3cc2COCC=CCOCc2cccc(c2)-c2ccnc(n2)N3)CC1`, the IC50 amounted to 160 nM in data set [2]; 2500 nM in [3]; 3100 nM in data set [4]; 84 nM in [5]; 3700 nM in [6]; 70 nM in [10]. In the data set “physchem”, this compound had a solubility of 150 µg/mL (≈ 308 µM).

For `Cc1cnc2nc1-c1cccc(c1)COCC=CCOCc1cc(ccc1OCCN1CCCC1)N2`, the GI50 with MV4-11 is 51 nM; in [1], 180 nM. Moreover, the IC50 in data set [2] worked out at 57 nM; in data set [3], 89 nM; in data set [4] it was 1000 nM; in [5], 7 nM; in [10] it was 19 nM. Also, the values for the half-life at 5 µM in “in vitro [7]” and in the data set “in vitro [8]” were 40 min and over 60 min, respectively.

On to `C1=CCOCc2cccc(c2)-c2ccnc(n2)Nc2cc(cc(OCCN3CCOCC3)c2)COC1` (mixture of isomers), for which the half-inhibitory concentration (IC50) in data set [2] worked out at 81 nM; in [3] it was 3300 nM; in data set [4] it was 2400 nM; in data set [5], 96 nM; in [6], 2700 nM; in data set [10], 19 nM. Besides, the solubility in the data set “physchem” came out at 40 µg/mL.

In the case of `C1=CCOc2cccc(c2)Nc2nccc(n2)-c2cccc(c2)OCC1` (mixture of isomers), the half-inhibitory concentration (IC50) in data set [2] is 70 nM; in [3] it was over 10000 nM; in data set [4], over 10000 nM; in [5], 230 nM; in [6] it was 330 nM; in data set [10] it was 880 nM. In the data set “physchem”, the solubility was under 10 µg/mL.

In the case of `C1=CCOCc2cc(ccc2N2CCNCC2)Nc2nccc(n2)-c2cccc(c2)COC1` (mixture of isomers), the half-maximal inhibitory concentration (IC50) in data set [2] turned out to be 140 nM; in data set [3], 1600 nM; in data set [4], 2500 nM; in data set [5], 83 nM; in data set [6], 3400 nM; in [10], 49 nM. In addition, in “physchem”, the solubility worked out at 8.79 µg/mL.

As for `CCN(CC)CCOc1ccc2cc1COCC=CCOCc1cccc(c1)-c1ccnc(n1)N2` (mixture of isomers), the concentration for 50% growth inhibition (GI50) was 37 nM in the data set on MV4-11 and 150 nM in data set [1]. The IC50 in data set [2] is 79 nM; in data set [3] it was 620 nM; in data set [4], 3500 nM; in [5], 24 nM; in [6] it was 4700 nM; against Cytochrome P450 2D6, over 10000 nM. Further, the half-maximal inhibitory concentration (IC50) at Cytochrome P450 3A4 was 2800 nM; in data set [10], 29 nM. The half-life at 5 µM in “in vitro [7]” worked out at 16 min; in the data set “in vitro [8]” it was 44 min. Also, the Papp at 5 h, 1 µM in “in vitro [9]” worked out at 15.8 ×10⁻⁶ cm/s. In addition, the solubility in “physchem” turned out to be 147 µg/mL.

Regarding `COc1cc2cc(c1OCCN1CCCC1)COCC=CCOCc1cccc(c1)-c1ccnc(n1)N2` (mixture of isomers), the IC50 in data set [2] worked out at 170 nM; in [4], 1700 nM; in data set [5], 36 nM; in [6], 3400 nM; in data set [10], 6 nM. For the same compound, in “physchem”, the solubility came to 154 µg/mL.
